Source: PubChem BioAssay (Broad Institute)
The list is not random: actives were taken first. Their share in the collection is about 2.9%.
PglD inh = PglD (C. jejuni) enzyme inhibition; inhibition, % at 12.5 µM; purified PglD enzyme, DTNB colorimetric CoA detection; actives 0.098% (n = 360,000); AID 602405; in the data active = inhibition above about 16%, passing the limit was not always enough
Vif inh = HIV Vif inhibition; HEK293T cells, Vif self-association by quenched fluorescence, imaging, 24 h; inhibition, % at 7.49 µM; actives 0.35% (n = 340,000); AID 602346; in the data active = inhibition above about 50%, passing the limit was not always enough
PGC1a acetyl inh = modulators of PGC1a acetylation; U2OS PGC1a acetylation, AlphaScreen anti-acetyl-lysine; with virally co-expressed GCN5 acetyltransferase; actives 0.17% (n = 350,000); inhibition, % at 15.6 µM;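 active = every replicate shows inhibition of at least 40%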
FGF22 binding = FGF22 (human) thermal shift binding; Q9HCT0; recombinant FGF22 thermal shift, SYPRO orange fluorescence; percent of sucrose octasulfate shift, DMSO zero; activity (Tm shift, normalised), % at 9.99 µM; actives 1.5% (n = 340,000); AID 651658;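 active = mean Tm shift, scaled 0 neutral to 100 positive control, at about 1.3% or above, every replicate too, limit read from the data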
Target sequence (Q9HCT0 whole entry, looked up): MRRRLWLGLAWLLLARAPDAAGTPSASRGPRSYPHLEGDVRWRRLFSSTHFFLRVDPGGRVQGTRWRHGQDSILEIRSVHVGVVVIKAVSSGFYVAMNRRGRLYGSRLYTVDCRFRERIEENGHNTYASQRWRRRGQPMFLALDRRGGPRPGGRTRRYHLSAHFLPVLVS
Ecoli rRNA inh = selective bacterial rRNA inhibition in E. coli | E. coli WT GFP vs humanized-ribosome RFP mutants, fluorescence, 24 h; active compounds read low; DMSO median 0, no signal -100 | GFP signal change (wild-type ribosome), % (no concentration beside the values) | actives 1.6% (n = 350,000) | AID 720706;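 active = significant combined selectivity score with lowered wild-type GFP, culture density cut under 30%, mutant RFP and density less affected; inactive = any of these conditions unmet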
Cneo AK release = causes C. neoformans cell lysis; adenylate kinase release luminescence, 4 h; normalised: neutral wells 0, clomiphene wells 100; lysis activity, % at 15 µM; actives 0.2% (n = 360,000);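 active = mean lysis activity across replicates of at least 80%, whatever share of replicates individually reach that level; inactive = mean lysis activity below 80%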
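Test system: log-phase Cryptococcus neoformans yeast cells. Input: 5 × 10^6 yeast cells/mL. Medium: fresh YPD growth medium. Doses: single dose. Incubation: static 4 h at 37 °C with compound, 1 h detection. Measured by: luminescent adenylate kinase detection reagent. Read-out: signal increase indicating cell lysis. Benchmarks: Clomiphene.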
Each line names hits and unclear results; the compound was inactive in the other large screens.

NNC(=O)c1nn(-c2ccc(Cl)cc2)cc1O	Ecoli rRNA inh -19.4
COCC(=O)N1C[C@@H]2[C@H](c3ccccc31)[C@H](CO)N2C(=O)C1CCCCC1	none (no result: Vif inh, FGF22 binding)
COc1ccc(NC(=O)CCN2C(=O)C3CC=CCC3C2=O)cc1S(=O)(=O)N1CCCCC1 (configuration not stated)	Vif inh 73 (no result: PGC1a acetyl inh)
COc1ccc(CC2(CO)CCN(Cc3cnc(-c4ccccc4C)nc3)CC2)cc1	FGF22 binding 44
OCCC1CN(Cc2cccc3nccnc23)CCN1Cc1ccc(F)c(F)c1 (configuration not stated)	FGF22 binding 43.6 (no result: PglD inh, PGC1a acetyl inh, Ecoli rRNA inh, Cneo AK release)
COc1cc(Br)cc(/C=N/N(CCO)C2=NS(=O)(=O)c3ccccc32)c1OC	Ecoli rRNA inh -21.5
O=C(CN1CCOCC1)NCC[C@@H]1CC[C@H](NC(=O)Nc2ccc(Cl)cc2)[C@@H](CO)O1	none (no result: Vif inh)
CCOC(=O)c1c(N2C(=O)Nc3ccccc3N2O)n[nH]c1-c1cccc(OC)c1	FGF22 binding 43 (no result: PGC1a acetyl inh)
O=C(c1ccccc1)c1ccc(OCC(O)CNCc2ccc(F)cc2)cc1 (configuration not stated)	none (no result: PGC1a acetyl inh)
COc1ccc(OC)c(NC(=O)C2C(C(=O)O)C3(Cl)C(Cl)=C(Cl)C2(Cl)C3(Cl)Cl)c1 (configuration not stated)	PGC1a acetyl inh inconclusive, Ecoli rRNA inh -19 (no result: PglD inh, Cneo AK release)
CC(=O)Cc1nsc(NC(=O)c2ccc(Br)o2)n1	none
COc1ccc(NC(=O)c2ccco2)cc1NC(=O)c1cccs1	none (no result: FGF22 binding, Ecoli rRNA inh)
COc1cc(CN2CCCC(N3CCc4ccccc4C3)C2)c(Cl)cc1O (configuration not stated)	none
O=C(NCc1nnc2c3ccccc3c(-c3ccccc3)nn12)c1ccccc1Cl	FGF22 binding 44 (no result: PglD inh)
CCCN(C)C[C@@H]1OCCCC[C@@H](C)Oc2ccc(NS(=O)(=O)c3ccc(C)cc3)cc2C(=O)N([C@H](C)CO)C[C@H]1C	none (no result: PglD inh, Vif inh, PGC1a acetyl inh, FGF22 binding, Cneo AK release)
COc1ccc2[nH]cc(/C=N/NS(=O)(=O)c3ccc(C)cc3)c2c1	none (no result: PglD inh, PGC1a acetyl inh, Cneo AK release)
Cc1ccc(S(=O)(=O)NNC(=O)Nc2ccc([N+](=O)[O-])cc2)c(C)c1	Ecoli rRNA inh -22.6 (no result: Vif inh)
COc1ccc(/C=C/C(=O)NC(C)CCc2ccccc2)cc1 (configuration not stated)	none (no result: PglD inh, PGC1a acetyl inh, FGF22 binding, Ecoli rRNA inh, Cneo AK release)
Cc1ccc(S(=O)(=O)N2C[C@H]3[C@H]4C(=O)N(c5ccccc5)C(=O)[C@H]4C[C@H](OC(=O)Nc4c(C)noc4C)[C@@]3(O)C2)cc1	Ecoli rRNA inh -2.8
C[C@@H]1CCCCO[C@@H](CN(C)C(=O)Nc2cccc3ccccc23)[C@H](C)CN([C@H](C)CO)C(=O)c2cc(NC(=O)Nc3ccc4c(c3)OCO4)ccc2O1	none (no result: Vif inh)
CCOC(=O)c1ccc2c(c1)nc(SCC(=O)N1CCOCC1)n2CC	Ecoli rRNA inh -39 (no result: PglD inh, PGC1a acetyl inh, Cneo AK release)
CCC(=O)N1[C@H](CO)[C@@H](c2ccc(-c3cccnc3)cc2)[C@@H]1CN(C)C(C)=O	Cneo AK release 104 (no result: Vif inh, FGF22 binding)
COc1cccc(CN2c3ccc(Br)cc3C(=O)CS2(=O)=O)c1	Ecoli rRNA inh -37
CN1C(=O)c2cc(NC(=O)C3CC3)ccc2OC[C@@H]2O[C@H](CC(=O)NCCc3ccncc3)CC[C@@H]21	none (no result: Vif inh)
CC(C)CCCCCCCCCCCCC(=O)NCC(=O)NC1C(O)C(O)C(Nc2ncnc3nc[nH]c23)OC1C(O)CO (configuration not stated)	PGC1a acetyl inh 96 (no result: PglD inh, FGF22 binding, Ecoli rRNA inh, Cneo AK release)
CCOC(=O)c1sc(NC(=O)Nc2ccccc2Cl)cc1C	none (no result: PGC1a acetyl inh, FGF22 binding, Ecoli rRNA inh)
O=C(CSc1nnc(-c2ccccc2O)n1-c1ccccc1)Nc1cccc(C(=O)O)c1	FGF22 binding 43 (no result: PglD inh, Cneo AK release)
OCCC1CN(Cc2ccn[nH]2)CCN1Cc1ccc(F)c(F)c1 (configuration not stated)	none (no result: PglD inh, Cneo AK release)
O=C(N/N=C/c1ccccc1O)c1cccc2ccccc12	Ecoli rRNA inh -35
CCCNC(=O)N1CC2(C1)[C@@H](c1ccccc1)[C@@H](CO)N2C(=O)C1CC1	none (no result: PglD inh, Vif inh, Cneo AK release)
CCC(=O)N1CC2(C1)[C@H](c1ccc(-c3ccccc3)cc1)[C@H](CO)N2S(C)(=O)=O	none (no result: PglD inh, Vif inh, Cneo AK release)
O=C(NC1CCCCC1)N[C@@H]1CC[C@@H](CCNS(=O)(=O)c2ccc(Cl)cc2)O[C@H]1CO	Cneo AK release 94 (no result: Vif inh)
CC1=CC(C)(C)N2C(=O)C(=O)c3cc(OC(=O)c4ccco4)cc1c32	Ecoli rRNA inh -23 (no result: PglD inh, Cneo AK release)
COc1cc(N2N=C(c3ccccc3)CC2c2ccccc2)c(C=O)cc1C=O (configuration not stated)	none
O=C(C1CCOCC1)N1C[C@@H]2[C@H](c3ccccc31)[C@H](CO)N2C(=O)Nc1cccc(F)c1	none (no result: Vif inh)
CC(O)(c1ccc(F)c(F)c1)c1nc(-c2cccc(F)c2)cs1 (configuration not stated)	none (no result: PGC1a acetyl inh)
CCN(CCCNC(=O)C1CCC(=O)N1Cc1ccc(C)cc1)c1cccc(C)c1 (configuration not stated)	Vif inh 51.5 (no result: PGC1a acetyl inh, FGF22 binding)
OC(CNCc1ccccc1Cl)COc1ccc(F)cc1 (configuration not stated)	Vif inh 65 (no result: PGC1a acetyl inh)
COc1cc(CNc2ccc(N3CCN(C(C)=O)CC3)cc2)ccc1OCc1ccc(F)cc1	Ecoli rRNA inh -27.4 (no result: PglD inh, Cneo AK release)
C[C@H]1CCCCO[C@H](CN(C)Cc2ccccc2)[C@@H](C)CN([C@@H](C)CO)C(=O)c2cc(NC(=O)c3ccncc3)ccc2O1	none (no result: Vif inh)
COc1ccccc1NC(=O)N[C@@H]1CC[C@@H](CCNC(=O)Cc2ccccn2)O[C@@H]1CO	none (no result: Vif inh)
CC(=O)Cc1nsc(NC(=O)c2ccc(-c3cccc(Cl)c3)o2)n1	FGF22 binding 1.4
CCCNc1nc(N2CCCC2)nc(N2CCCC2)n1	Ecoli rRNA inh -21.1
Cc1sc2ccccc2c1CNC[C@H]1O[C@@H](n2cnc(C(N)=O)n2)[C@H](O)[C@@H]1O	FGF22 binding 43.5
COc1cc(-c2csc(C)n2)ccc1O	none (no result: FGF22 binding, Ecoli rRNA inh)
COc1ccc(CC(=O)NCC(=O)N/N=C/c2c[nH]c3ccccc23)cc1	Ecoli rRNA inh -37
CC(=O)c1ccc(N(CC(=O)Nc2cc(C)on2)S(=O)(=O)c2ccc(C)cc2)cc1	FGF22 binding 43
O=C(NCC(=O)N(CC1CCCO1)C(C(=O)NC1CCCCC1)c1ccccc1)c1cccs1 (configuration not stated)	none
CCCC(=O)Nc1ccc2c(c1)C(=O)N(C)C[C@@H](OC)[C@H](C)CN(Cc1cncnc1)[C@@H](C)CO2	none (no result: Vif inh, FGF22 binding)
Cn1c(CSCc2ccc(Cl)cc2)n[nH]c1=S	Ecoli rRNA inh -23
c1ccc(-c2cn3nc(-c4ccccc4)c(-c4ccccc4)nc3n2)cc1	Vif inh 157 (no result: FGF22 binding, Ecoli rRNA inh)
COc1ccc(/C=C(\C#N)c2nc3ccccc3[nH]2)cc1O	none (no result: PGC1a acetyl inh)
CN1[C@H](C(=O)Nc2ccccc2)[C@@H](CO)[C@@H]2Cn3c(ccc(-c4ccc(F)cc4)c3=O)[C@@H]21	none (no result: Vif inh, PGC1a acetyl inh)
Cc1nnsc1-c1onc(C)c1C(=O)Nc1cc(Cl)cc(Cl)c1	none (no result: PglD inh, FGF22 binding, Cneo AK release)
O=C(Cc1cccnc1)N1CC[C@@H]2[C@@H](CO)Nc3ccc(C#Cc4ccccc4F)cc3[C@@H]21	none (no result: PglD inh, Vif inh, FGF22 binding, Cneo AK release)
COCc1c(C#N)c(NCCc2ccccc2)nc(C)c1[N+](=O)[O-]	none (no result: PglD inh, PGC1a acetyl inh, Cneo AK release)
Cc1ccc(S(=O)(=O)NCC[C@@H]2CC[C@@H](NC(=O)c3cccc(F)c3)[C@H](CO)O2)cc1	none (no result: Vif inh)
O=C(CCc1nc2ccccc2s1)Nc1ccccc1	none (no result: PglD inh, PGC1a acetyl inh, FGF22 binding, Ecoli rRNA inh, Cneo AK release)
